Results: ChEMBL document CHEMBL2401738, “Construction and functionalization of pyranone ring fused with pyran moiety: design and synthesis of novel pyrano[4,3-b]pyran-5(4H)-ones as potential inhibitors of sirtuins” (Bioorg Med Chem Lett, 2013)

Tested on: not listed separately
Experiment: (§1) Inhibition of Saccharomyces cerevisiae TEL::URA3 SIR2-mediated URA3 reporter gene silencing after 24 to 48 hrs in presence of 5-FOA
Procedure, shortened: (§2)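 Yeast cell-based reporter silencing assay with URA3 integrated in the telomeric region. Sir2-mediated silencing of URA3 permits growth in 5-fluoroorotic acid, so Sir2 inhibition is read as loss of growth on 5-FOA. Compounds were tested as unseparated stereoisomer mixtures over a dose range, and IC50 was taken from the dose-response.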
With `CCC1C2=C(CC(C)(C)CC2=O)Oc2c(I)c(-c3ccccc3)oc(=O)c21` (configuration not stated) the IC50 was 78 µM.

Tested on: Saccharomyces cerevisiae
Experiment: as §1
Procedure, shortened: as §2
For `CCC1C2=C(CC(C)(C)CC2=O)Oc2c(I)c(-c3ccccc3)oc(=O)c21` (configuration not stated), the inhibition was “Dose-dependent effect”.

Tested on: Saccharomyces cerevisiae
Experiment: Inhibition of Saccharomyces cerevisiae TEL::URA3 SIR2-mediated URA3 reporter gene silencing at 50 uM after 24 to 48 hrs in presence of 5-FOA relative to control
Procedure, shortened: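 Yeast strain with telomere-integrated URA3 reporter. Sir2 silencing of URA3 allows growth in 5-fluoroorotic acid, and inhibition of the yeast SIRT1 homologue Sir2 is scored by reduced growth in 5-FOA. Stereoisomer mixtures were tested unseparated at a single fixed concentration of 50.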
Compound `CC1(C)CC(=O)C2=C(C1)Oc1c(I)c(-c3ccccc3)oc(=O)c1C2c1ccc(F)cc1` (configuration not stated) has an inhibition of 49.5%. Work on `CC1(C)CC(=O)C2=C(C1)Oc1c(I)c(C3(O)CCCCC3)oc(=O)c1C2c1ccc(F)cc1` (configuration not stated) yielded an inhibition of 25.3%. `CC1(C)CC(=O)C2=C(C1)Oc1c(I)c(-c3ccccc3)oc(=O)c1C2c1ccco1` (configuration not stated) gave an inhibition of 15.3%. Work on `CCCCC#Cc1c(-c2ccccc2)oc(=O)c2c1OC1=C(C(=O)CC(C)(C)C1)C2c1cccc(O)c1` (configuration not stated) yielded an inhibition of 1.01%. `COc1ccc(C2C3=C(CC(C)(C)CC3=O)Oc3c(I)c(-c4ccccc4)oc(=O)c32)cc1` (configuration not stated) gave an inhibition of 32.4%. Work on `CC1(C)CC(=O)C2=C(C1)Oc1c(-c3ccccc3)c(-c3ccccc3)oc(=O)c1C2c1cccc(O)c1` (configuration not stated) yielded an inhibition of 3.3%. Compound `CCOC(=O)C1=C(C)Oc2c(I)c(-c3ccccc3)oc(=O)c2C1c1cccc(F)c1` (configuration not stated) has an inhibition of 0.5%. With `CC1(C)CC(=O)C2=C(C1)Oc1c(I)c(-c3ccccc3)oc(=O)c1C2c1cccs1` (configuration not stated) the inhibition was 43.2%. `CCC1C2=C(CC(C)(C)CC2=O)Oc2c(I)c(-c3ccccc3)oc(=O)c21` (configuration not stated) showed an inhibition of 43.9%. In the case of `CCOC(=O)C1=C(C)Oc2c(-c3ccc(O)cc3)c(-c3ccccc3)oc(=O)c2C1c1cccc(F)c1` (configuration not stated), the inhibition is reported as 1.51%.
